Test results: ChEMBL document CHEMBL4330106, “A new class of pentapeptide KISS1 receptor agonists with hypothalamic-pituitary-gonadal axis activation” (Bioorg Med Chem Lett, 2019)
pEC50: −log10 of the molar value. Square brackets hold non-standard residues; d marks the D form. Peptide text beside a SMILES is read from it. * marks the point of attachment. Propanoyl(3-indol-3-yl) = O=C(CCc1c[nH]c2ccccc12)*; Propanoyl(3-(4-pyridyl)) = O=C(CCc1ccncc1)*; Arg(Me) = CNC(=N)NCCC[C@H](N)C(=O)O; Hydrocinnamoyl = O=C(CCc1ccccc1)*; Hexanoyl = CCCCCC(=O)*; Bz = O=C(c1ccccc1)*; azaGly = NNC(=O)O

Experiments:
[1] = biological target: KiSS-1 receptor (Homo sapiens, UniProt Q969F8); assay: Agonist activity at human KISS1R expressed in CHO cells assessed as increase in calcium mobilization measured at 2 secs interval for 2 mins by fluo-4 NW dye based FLIPR assay; format: functional, cell-based
In short: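 Ligand-induced Ca2+ rise in CHO cells expressing human KISS1R, read on a fluorometric imaging plate reader (FLIPR); agonist potency reported as EC50 (nM).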

[2] = Retention time of the compound by reverse-phase HPLC method; format: physicochemical
In short: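 RP-HPLC on C18 monolith column. Linear gradient of 0.1% TFA water / 0.1% TFA acetonitrile, A/B 95/5 to 35/65 over 10 min, 3.0 mL/min.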

Chain of KiSS-1 receptor (Q969F8 whole entry): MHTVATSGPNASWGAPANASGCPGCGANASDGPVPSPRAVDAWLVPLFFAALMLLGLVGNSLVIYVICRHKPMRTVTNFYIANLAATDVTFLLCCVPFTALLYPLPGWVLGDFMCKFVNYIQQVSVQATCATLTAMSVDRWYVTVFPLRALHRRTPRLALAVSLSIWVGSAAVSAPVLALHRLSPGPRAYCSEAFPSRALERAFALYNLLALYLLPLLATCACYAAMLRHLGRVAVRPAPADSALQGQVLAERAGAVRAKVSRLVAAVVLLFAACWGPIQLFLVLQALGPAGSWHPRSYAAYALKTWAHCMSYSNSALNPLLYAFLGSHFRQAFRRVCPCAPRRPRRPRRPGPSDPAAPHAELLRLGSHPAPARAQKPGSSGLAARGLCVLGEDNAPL

For `CNC(=N)NCCC[C@H](NC(=O)[C@H](CC(C)C)NC(=O)NNC(=O)[C@H](Cc1ccccc1)NC(=O)CCc1c[nH]c2ccccc12)C(=O)N[C@@H](Cc1ccccc1)C(N)=O` ({Propanoyl(3-indol-3-yl)}-F[azaGly]L[Arg(Me)]F-NH2), the pEC50 [1] was 9.21 and the Retention_time [2] was 6.58 min.

In the case of `CNC(=N)NCCC[C@H](NC(=O)[C@H](CC(C)C)NC(=O)NNC(=O)[C@H](Cc1ccccc1)NC(=O)C(C)C)C(=O)N[C@@H](Cc1c[nH]c2ccccc12)C(N)=O`, the pEC50 [1] was 10.24 and the Retention_time [2] was 5.88 min.

In the case of `CNC(=N)NCCC[C@H](NC(=O)[C@H](CC(C)C)NC(=O)NNC(=O)[C@H](Cc1ccccc1)NC(=O)[C@H](CO)NC(=O)[C@H](CC(N)=O)NC(=O)CCc1ccncc1)C(=O)N[C@@H](Cc1ccccc1)C(N)=O` ({Propanoyl(3-(4-pyridyl))}-NSF[azaGly]L[Arg(Me)]F-NH2), the pEC50 [1] was 8.82 and the Retention_time [2] was 4.51 min.

For `CNC(=N)NCCC[C@H](NC(=O)[C@H](CC(C)C)NC(=O)NNC(=O)[C@H](Cc1ccccc1)NC(=O)c1ccc[nH]1)C(=O)N[C@@H](Cc1c[nH]c2ccccc12)C(N)=O`, the pEC50 [1] was 9.64 and the Retention_time [2] was 5.91 min.

With `CNC(=N)NCCC[C@H](NC(=O)[C@H](CC(C)C)NC(=O)NNC(=O)[C@H](Cc1ccccc1)NC(=O)[C@H](CO)NC(=O)[C@H](CC(N)=O)NC(=O)CCc1ccccc1)C(=O)N[C@@H](Cc1ccccc1)C(N)=O` (Hydrocinnamoyl-NSF[azaGly]L[Arg(Me)]F-NH2) the pEC50 [1] was 9.77 and the Retention_time [2] was 5.9 min.

For `CNC(=N)NCCC[C@H](NC(=O)[C@H](CC(C)C)NC(=O)NNC(=O)[C@H](Cc1ccccc1)NC(=O)c1ccoc1)C(=O)N[C@@H](Cc1c[nH]c2ccccc12)C(N)=O`, the pEC50 [1] was 9.96 and the Retention_time [2] was 5.88 min.

For `CNC(=N)NCCC[C@H](NC(=O)[C@H](CC(C)C)NC(=O)NNC(=O)[C@H](Cc1ccccc1)NC(=O)Cc1ccccc1)C(=O)N[C@@H](Cc1c[nH]c2ccccc12)C(N)=O`, the pEC50 [1] was 9.57 and the Retention_time [2] was 6.49 min.

Work on `CNC(=N)NCCC[C@H](NC(=O)[C@H](CC(C)C)NC(=O)NNC(=O)[C@H](Cc1ccccc1)NC(=O)[C@H](CO)NC(=O)CCc1c[nH]c2ccccc12)C(=O)N[C@@H](Cc1ccccc1)C(N)=O` ({Propanoyl(3-indol-3-yl)}-SF[azaGly]L[Arg(Me)]F-NH2) yielded a pEC50 [1] of 8.09 and a Retention_time [2] of 6.17 min.

With `CNC(=N)NCCC[C@H](NC(=O)[C@H](CC(C)C)NC(=O)NNC(=O)[C@H](Cc1ccccc1)NC(=O)c1ccccc1)C(=O)N[C@@H](Cc1ccccc1)C(N)=O` (Bz-F[azaGly]L[Arg(Me)]F-NH2) the pEC50 [1] was 9.22 and the Retention_time [2] was 6.21 min.

For `CNC(=N)NCCC[C@H](NC(=O)[C@H](CC(C)C)NC(=O)NNC(=O)[C@@H](N)Cc1ccccc1)C(=O)N[C@@H](Cc1ccccc1)C(N)=O` (H-F[azaGly]L[Arg(Me)]F-NH2), the pEC50 [1] was 6.89 and the Retention_time [2] was 4.29 min.

`CNC(=N)NCCC[C@H](NC(=O)[C@H](CC(C)C)NC(=O)NNC(=O)[C@H](Cc1ccccc1)NC(C)=O)C(=O)N[C@@H](Cc1ccccc1)C(N)=O` (Ac-F[azaGly]L[Arg(Me)]F-NH2) showed a pEC50 [1] of 9.48 and a Retention_time [2] of 5.02 min.

In the case of `CNC(=N)NCCC[C@H](NC(=O)[C@H](CC(C)C)NC(=O)NNC(=O)[C@H](Cc1ccccc1)NC(=O)[C@H](CO)NC(=O)[C@H](CC(N)=O)NC(=O)CCc1c[nH]c2ccccc12)C(=O)N[C@@H](Cc1ccccc1)C(N)=O` ({Propanoyl(3-indol-3-yl)}-NSF[azaGly]L[Arg(Me)]F-NH2), the pEC50 [1] was 9.89 and the Retention_time [2] was 5.95 min.

Compound `CNC(=N)NCCC[C@H](NC(=O)[C@H](CC(C)C)NC(=O)NNC(=O)[C@H](Cc1ccccc1)NC(=O)c1c[nH]cn1)C(=O)N[C@@H](Cc1c[nH]c2ccccc12)C(N)=O` has a pEC50 [1] of 9.62 and a Retention_time [2] of 4.47 min.

In the case of `CNC(=N)NCCC[C@H](NC(=O)[C@H](CC(C)C)NC(=O)NNC(=O)[C@H](Cc1ccccc1)NC(=O)[C@H](CO)NC(=O)[C@H](CC(N)=O)NC(=O)[C@@H](N)Cc1c[nH]c2ccccc12)C(=O)N[C@@H](Cc1ccccc1)C(N)=O` (H-WNSF[azaGly]L[Arg(Me)]F-NH2), the pEC50 [1] was 8.11 and the Retention_time [2] was 5.03 min.

Work on `CNC(=N)NCCC[C@H](NC(=O)[C@H](CC(C)C)NC(=O)NNC(=O)[C@H](Cc1ccccc1)NC(=O)C1CCCCC1)C(=O)N[C@@H](Cc1c[nH]c2ccccc12)C(N)=O` yielded a pEC50 [1] of 9.92 and a Retention_time [2] of 6.7 min.

For `CNC(=N)NCCC[C@H](NC(=O)[C@H](CC(C)C)NC(=O)NNC(=O)[C@H](Cc1ccccc1)NC(=O)C1CC1)C(=O)N[C@@H](Cc1c[nH]c2ccccc12)C(N)=O`, the pEC50 [1] was 10.55 and the Retention_time [2] was 5.7 min.

`CCCCCC(=O)N[C@@H](Cc1ccccc1)C(=O)NNC(=O)N[C@@H](CC(C)C)C(=O)N[C@@H](CCCNC(=N)NC)C(=O)N[C@@H](Cc1ccccc1)C(N)=O` (Hexanoyl-F[azaGly]L[Arg(Me)]F-NH2) showed a pEC50 [1] of 8.85 and a Retention_time [2] of 6.66 min.

Compound `CNC(=N)NCCC[C@H](NC(=O)[C@H](CC(C)C)NC(=O)NNC(=O)[C@H](Cc1ccccc1)NC(=O)[C@H](CO)NC(=O)[C@H](CC(N)=O)NC(=O)[C@H](Cc1c[nH]c2ccccc12)NC(C)=O)C(=O)N[C@@H](Cc1ccccc1)C(N)=O` (Ac-WNSF[azaGly]L[Arg(Me)]F-NH2) has a pEC50 [1] of 8.68 and a Retention_time [2] of 5.76 min.

For `CCC(=O)N[C@@H](Cc1ccccc1)C(=O)NNC(=O)N[C@@H](CC(C)C)C(=O)N[C@@H](CCCNC(=N)NC)C(=O)N[C@@H](Cc1c[nH]c2ccccc12)C(N)=O`, the pEC50 [1] was 9.89 and the Retention_time [2] was 5.52 min.

With `CNC(=N)NCCC[C@H](NC(=O)[C@H](CC(C)C)NC(=O)NNC(=O)[C@H](Cc1ccccc1)NC(=O)[C@H](CO)NC(=O)[C@H](CC(N)=O)NC(=O)[C@H](Cc1c[nH]c2ccccc12)NC(=O)[C@H](N)Cc1ccc(O)cc1)C(=O)N[C@@H](Cc1ccccc1)C(N)=O` (H-[dY]WNSF[azaGly]L[Arg(Me)]F-NH2) the pEC50 [1] was 10.24 and the Retention_time [2] was 5.54 min.

Work on `CNC(=N)NCCC[C@H](NC(=O)[C@H](CC(C)C)NC(=O)NNC(=O)[C@H](Cc1ccccc1)NC(=O)CCc1c[nH]c2ccccc12)C(=O)N[C@@H](Cc1c[nH]c2ccccc12)C(N)=O` yielded a pEC50 [1] of 10.66 and a Retention_time [2] of 6.67 min.

`CNC(=N)NCCC[C@H](NC(=O)[C@H](CC(C)C)NC(=O)NNC(=O)[C@H](Cc1ccccc1)NC(=O)c1ccccn1)C(=O)N[C@@H](Cc1c[nH]c2ccccc12)C(N)=O` gave a pEC50 [1] of 10.43 and a Retention_time [2] of 6.02 min.

For `CNC(=N)NCCC[C@H](NC(=O)[C@H](CC(C)C)NC(=O)NNC(=O)[C@H](Cc1ccccc1)NC(=O)c1cccnc1)C(=O)N[C@@H](Cc1c[nH]c2ccccc12)C(N)=O`, the pEC50 [1] was 9.80 and the Retention_time [2] was 4.69 min.
